Data from ChEMBL document CHEMBL3085764, “Azole-carbodithioate hybrids as vaginal anti-Candida contraceptive agents: design, synthesis and docking studies” (Eur J Med Chem, 2013).
Values after ≈ are worked out from the molar mass of the structure shown.

Columns and labels:
[1] = tested on: Sporothrix schenckii; assay: Antifungal activity against Sporothrix schenckii after 48 hrs by broth microdilution technique; format: functional, organism-based
In short: (§1)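 MIC by broth microdilution following NCCLS guidelines, in RPMI 1640 buffered with MOPS. Starting inoculum 1-5 × 10^3 CFU/mL. Plates incubated at 35 °C. MIC and IC50 read spectrophotometrically at 492 nm after 48 h.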

[2] = tested on: Trichomonas vaginalis; assay: Trichomonacidal activity against Trichomonas vaginalis after 48 hrs by trypan blue exclusion assay; format: functional; details: read-out: MEC
In short: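 T. vaginalis in log phase, grown in TYM with 10% FCS, vitamin mixture and penicillin/streptomycin at 37 °C. DMSO stocks ([…]) serially diluted in TYM down to 0.1 µg/mL; DMSO/TYM vehicle controls. 5 × 10^4 trophozoites added and incubated anaerobically at 37 °C. Viability checked by trypan blue from 3 to 48 h. MIC = lowest concentration killing all cells by 48 h. Three repeats.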

[3] = Spermicidal activity in human semen assessed as sperm immobilization at 0.1 % w/v up to 30 seconds by phase contrast microscopy; format: functional
[4] = Spermicidal activity in human semen assessed as sperm immobilization at 1.0 % w/v up to 30 seconds by phase contrast microscopy; format: functional
[5] = tested on: Candida albicans; assay: Antifungal activity against Candida albicans clinical isolate after 48 hrs by broth microdilution technique; format: functional, organism-based; in short: as §1
[6] = tested on: Candida albicans; assay: Antifungal activity against Candida albicans ATCC 10231 after 48 hrs by broth microdilution technique; format: functional, organism-based; details: ATCC 10231, 48 h; in short: as §1
[7] = tested on: Candida albicans; assay: Antifungal activity against Candida albicans clinical isolate CDRI after 48 hrs by broth microdilution technique; format: functional, organism-based; in short: as §1
[8] = tested on: Candida albicans; assay: Antifungal activity against Candida albicans MTCC 183 after 48 hrs by broth microdilution technique; format: functional, organism-based; details: MTCC 183, 48 h; in short: as §1
[9] = tested on: Candida parapsilosis; assay: Antifungal activity against Candida parapsilosis ATCC 22019 after 48 hrs by broth microdilution technique; format: functional, organism-based; details: Lodderomyces parapsilosis, ATCC 22019, 48 h; in short: as §1
[10] = tested on: Candida albicans; assay: Antifungal activity against Candida albicans after 48 hrs by broth microdilution technique; format: functional, organism-based; in short: as §1
[11] = tested on: Klebsiella pneumoniae; assay: Antibacterial activity against Klebsiella pneumoniae after 48 hrs by broth microdilution technique; format: functional
In short: (§2)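 Broth microdilution following NCCLS guidelines in Mueller Hinton broth. Inoculum held at 1-5 × 10^3 cfu/mL. Plates incubated at 35 °C in a moist, dark chamber for 48 h. MIC and IC50 read spectrophotometrically at 492 nm.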

[12] = tested on: Staphylococcus aureus; assay: Antibacterial activity against Staphylococcus aureus ATCC 25923 after 48 hrs by broth microdilution technique; format: functional; details: ATCC 25923, 48 h; in short: as §2
[13] = tested on: Pseudomonas aeruginosa; assay: Antibacterial activity against Pseudomonas aeruginosa ATCC BAA-427 after 48 hrs by broth microdilution technique; format: functional; details: ATCC BAA-427, 48 h; in short: as §2
[14] = tested on: Escherichia coli; assay: Antibacterial activity against Escherichia coli ATCC 9637 after 48 hrs by broth microdilution technique; format: functional; details: ATCC 9637, 48 h; in short: as §2
[15] = tested on: Cryptococcus neoformans; assay: Antifungal activity against Cryptococcus neoformans after 48 hrs by broth microdilution technique; format: functional, organism-based; in short: as §1
[16] = tested on: Aspergillus fumigatus; assay: Antifungal activity against Aspergillus fumigatus after 48 hrs by broth microdilution technique; format: functional, organism-based; in short: as §1
[17] = tested on: Trichophyton mentagrophytes; assay: Antifungal activity against Trichophyton mentagrophytes after 48 hrs by broth microdilution technique; format: functional, organism-based; in short: as §1

Compound	IC50 [1]	minimal effective concentration [2]	Activity [3]	Activity [4]	IC50 [5]	IC50 [6]	IC50 [7]	IC50 [8]	IC50 [9]	IC50 [10]	MIC [11]	MIC [12]	MIC [13]	MIC [14]	IC50 [15]	IC50 [16]	IC50 [17]
C=CCSC(=S)n1ccnc1C	1.5 µg/mL (≈ 7.56 µM)	> 200 µg/mL	0%	100%	2.1 µg/mL (≈ 10.6 µM)	4.53 µg/mL (≈ 22.8 µM)	7.26 µg/mL (≈ 36.6 µM)	3.61 µg/mL (≈ 18.2 µM)	10.2 µg/mL (≈ 51.2 µM)	2.21 µg/mL (≈ 11.1 µM)	≥ 50 µg/mL	≥ 50 µg/mL	≥ 50 µg/mL	≥ 50 µg/mL	3.35 µg/mL (≈ 16.9 µM)	18.1 µg/mL (≈ 91.3 µM)	> 50 µg/mL
CCCCCCCCSC(=S)n1ccnc1C	4.47 µg/mL (≈ 16.5 µM)	> 200 µg/mL	100%	100%	> 50 µg/mL	> 50 µg/mL	19 µg/mL (≈ 70.4 µM)	> 50 µg/mL	> 50 µg/mL	7.21 µg/mL (≈ 26.7 µM)	≥ 50 µg/mL	≥ 50 µg/mL	≥ 50 µg/mL	≥ 50 µg/mL	> 50 µg/mL	> 50 µg/mL	> 50 µg/mL
CCCCCCCCCCCCCCCCSC(=S)n1ccnc1C	> 50 µg/mL	> 200 µg/mL	0%	95%	> 50 µg/mL	> 50 µg/mL	> 50 µg/mL	> 50 µg/mL	> 50 µg/mL	> 50 µg/mL	≥ 50 µg/mL	≥ 50 µg/mL	≥ 50 µg/mL	≥ 50 µg/mL	> 50 µg/mL	> 50 µg/mL	7.07 µg/mL (≈ 18.5 µM)
C=CCSC(=S)n1cncn1	5.78 µg/mL (≈ 31.2 µM)	> 200 µg/mL	0%	100%	> 50 µg/mL	> 50 µg/mL	45.5 µg/mL (≈ 246 µM)	> 50 µg/mL	> 50 µg/mL	2.53 µg/mL (≈ 13.7 µM)	≥ 50 µg/mL	≥ 50 µg/mL	≥ 50 µg/mL	≥ 50 µg/mL	> 50 µg/mL	> 50 µg/mL	> 50 µg/mL
N#CCCCSC(=S)n1cnc2ccccc21	–	> 200 µg/mL	0%	100%	> 50 µg/mL	> 50 µg/mL	3.86 µg/mL (≈ 14.8 µM)	> 50 µg/mL	> 50 µg/mL	> 50 µg/mL	≥ 50 µg/mL	≥ 50 µg/mL	≥ 50 µg/mL	≥ 50 µg/mL	> 50 µg/mL	> 50 µg/mL	–
C=CCSC(=S)n1cnc2ccccc21	–	> 200 µg/mL	0%	100%	> 50 µg/mL	> 50 µg/mL	39.3 µg/mL (≈ 168 µM)	40.1 µg/mL (≈ 171 µM)	> 50 µg/mL	> 50 µg/mL	≥ 50 µg/mL	≥ 50 µg/mL	≥ 50 µg/mL	≥ 50 µg/mL	> 50 µg/mL	> 50 µg/mL	> 50 µg/mL
Cn1nnc2ccccc21	1.58 µg/mL (≈ 11.9 µM)	> 200 µg/mL	0%	0%	> 50 µg/mL	> 50 µg/mL	> 50 µg/mL	> 50 µg/mL	> 50 µg/mL	> 50 µg/mL	≥ 50 µg/mL	≥ 50 µg/mL	≥ 50 µg/mL	≥ 50 µg/mL	> 50 µg/mL	> 50 µg/mL	> 50 µg/mL
OC(Cn1cncn1)(Cn1cncn1)c1ccc(F)cc1F [FLUCONAZOLE]	0.08 µg/mL (≈ 0.261 µM)	–	–	–	–	–	–	0.21 µg/mL (≈ 0.686 µM)	0.46 µg/mL (≈ 1.5 µM)	–	–	–	–	–	–	0.38 µg/mL (≈ 1.24 µM)	0.06 µg/mL (≈ 0.196 µM)
Cc1ncc([N+](=O)[O-])n1CCO [METRONIDAZOLE]	–	2 µg/mL	0%	0%	–	–	–	–	–	–	–	–	–	–	–	–	–
